Reference: ChEMBL document CHEMBL5244225, “Bioassay-Guided Isolation of Fungistatic Compounds from Mimosa caesalpiniifolia Leaves” (J Nat Prod, 2019)
Calls of active or inactive are those of the source. No cut-off for these calls is given here.

Experiments:
Pichia kudriavzevii [1] = test: Antifungal activity against Candida krusei ATCC 6258 assessed as inhibition of microbial growth incubated for 24 hrs by broth microdilution method; assay type: functional, organism-based; settings: for IC50: ATCC 6258, 24 h; for IC90: ATCC 6258, time 24 hrs
How it was run: (§1)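 Broth microdilution following CLSI M27-A3 and supplement M27-S4. Pure compounds were tested at 100 down to 0.06 μg mL−1 in a 10-step series, diluted from DMSO (≤1% DMSO final). Fluconazole served as the fungistatic control. Plates were incubated at 37 °C for 24 h and growth was read spectrophotometrically at 530 nm. IC50 and IC90 were taken as 50% and 90% growth inhibition.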

Nakaseomyces glabratus [2] = test: Antifungal activity against Candida glabrata ATCC 90030 assessed as inhibition of microbial growth incubated for 24 hrs by broth microdilution method; assay type: functional, organism-based; settings: for IC50: ATCC 90030, 24 h; for IC90: ATCC 90030, time 24 hrs; how it was run: as §1
Pichia kudriavzevii [3] = test: Antifungal activity against Candida krusei ATCC 6258 assessed as inhibition of microbial growth at 100 to 0.06 ug/ml incubated for 24 hrs by broth microdilution method; assay type: functional, organism-based; settings: dose 100-0.06 µg/ml
Pichia kudriavzevii [4] = test: Antifungal activity against Candida krusei ATCC 6258 assessed as inhibition of microbial growth incubated for 24 hrs in the presence of 3-(beta-D-glucopyranosyloxy)sitosterol by broth microdilution method; assay type: functional, organism-based; settings: ATCC 6258, 24 h
How it was run: (§2)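 Checkerboard combination of two compounds, each serially diluted in Mueller−Hinton broth. Ranges were set so that, after adding inoculum, concentrations sat at the range averages. Plates were incubated for 24 h at 37 °C and growth was quantified at 530 nm, as in the single-agent microdilution test. The inhibitory concentration of each compound was determined in combination.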

Nakaseomyces glabratus [5] = test: Antifungal activity against Candida glabrata ATCC 90030 assessed as inhibition of microbial growth incubated for 24 hrs in the presence of 3-(beta-D-glucopyranosyloxy)sitosterol by broth microdilution method; assay type: functional, organism-based; settings: ATCC 90030, 24 h; how it was run: as §2
Pichia kudriavzevii [6] = test: Synergistic antifungal activity against Candida krusei ATCC 6258 assessed as fractional inhibitory concentration index incubated for 24 hrs in the presence of 3-(beta-D-glucopyranosyloxy)sitosterol by checkerboard assay; assay type: functional
How it was run: (§3)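 Checkerboard pairing of two compounds serially diluted in Mueller−Hinton broth, incubated for 24 h at 37 °C, with growth read spectrophotometrically at 530 nm. Each FIC is the compound's IC in combination divided by its IC alone, and ΣFIC is the sum of the FIC values. ΣFIC ≤0.5 was taken as synergy, 0.5–4 as no interaction and >4 as antagonism.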

Nakaseomyces glabratus [7] = test: Additive antifungal activity against Candida glabrata ATCC 90030 assessed as fractional inhibitory concentration index incubated for 24 hrs in the presence of 3-(beta-D-glucopyranosyloxy)sitosterol by checkerboard assay; assay type: functional; how it was run: as §3
Nakaseomyces glabratus [8] = test: Selectivity index, ratio of IC50 for antifungal activity against Candida glabrata ATCC 90030 to IC50 for antifungal activity against Candida glabrata ATCC 90030 in the presence of 3-(beta-D-glucopyranosyloxy)sitosterol; assay type: functional

## C[C@H]1O[C@@H](c2c(O)cc(O)c3c(=O)cc(-c4ccc(O)cc4)oc23)C[C@@H](O)[C@@H]1O
Pichia kudriavzevii [1]
  IC50: 7.8 µg/mL
  IC90: 250 µg/mL
Nakaseomyces glabratus [2]
  IC50: 3.9 µg/mL
  IC90: 500 µg/mL

## O=C(O)/C=C/c1c(O)cc2oc(-c3ccc(O)cc3)cc(=O)c2c1O
Pichia kudriavzevii [1]
  IC50: 15 µg/mL
Nakaseomyces glabratus [2]
  IC50: 3.9 µg/mL

## C[C@@H]1O[C@@H](O[C@H]2C(=O)[C@@H](O)[C@H](C)O[C@@H]2c2c(O)cc3oc(-c4ccc(O)c(O)c4)cc(=O)c3c2O)[C@H](O)[C@H](O)[C@H]1O
Nakaseomyces glabratus [2]
  IC50: 100 µg/mL
Pichia kudriavzevii [3]
  Activity: inactive

## OC(Cn1cncn1)(Cn1cncn1)c1ccc(F)cc1F [FLUCONAZOLE]
Pichia kudriavzevii [1]
  IC50: 16 µg/mL
Nakaseomyces glabratus [2]
  IC50: 4 µg/mL

## CCOC(=O)c1cc(O)c(O)c(O)c1 [ETHYLGALLATE]
Pichia kudriavzevii [1]
  IC50: 15 µg/mL
Nakaseomyces glabratus [2]
  IC50: 15 µg/mL
Pichia kudriavzevii [4]
  IC50: 1 µg/mL
Nakaseomyces glabratus [5]
  IC50: 2.5 µg/mL
Pichia kudriavzevii [6]
  fractional inhibitory concentration index (FICI): 0.1
Nakaseomyces glabratus [7]
  fractional inhibitory concentration index (FICI): 0.5
Nakaseomyces glabratus [8]
  Ratio IC50: 100

## O=C(O)c1cc(O)c(O)c(O)c1 [GALLIC ACID]
Nakaseomyces glabratus [2]
  IC50: 60 µg/mL
Pichia kudriavzevii [3]
  Activity: inactive

## C[C@H]1O[C@@H](c2c(O)cc3oc(-c4ccc(O)cc4)cc(=O)c3c2O)C[C@H](O)[C@H]1O
Pichia kudriavzevii [1]
  IC50: 250 µg/mL
  IC90: 1000 µg/mL
Nakaseomyces glabratus [2]
  IC50: 1000 µg/mL

## O=c1c(O)c(-c2ccc(O)c(O)c2)oc2cc(O)cc(O)c12 [QUERCETIN]
Pichia kudriavzevii [1]
  IC50: 100 µg/mL
Nakaseomyces glabratus [2]
  IC50: 60 µg/mL

## C[C@@]12Oc3cc4oc(-c5ccc(O)cc5)cc(=O)c4c(O)c3[C@@H](C[C@H](O)[C@H]1O)O2
Pichia kudriavzevii [1]
  IC50: 62.5 µg/mL
  IC90: 250 µg/mL
Nakaseomyces glabratus [2]
  IC50: 7.8 µg/mL
  IC90: 500 µg/mL

## O=c1cc(-c2ccc(O)c(O)c2)oc2cc(O)cc(O)c12 [LUTEOLIN]
Nakaseomyces glabratus [2]
  IC50: 15 µg/mL
Pichia kudriavzevii [3]
  Activity: inactive

## O=C(O)/C=C/c1c(O)cc(O)c2c(=O)cc(-c3ccc(O)cc3)oc12
Pichia kudriavzevii [1]
  IC50: 125 µg/mL
  IC90: 250 µg/mL
Nakaseomyces glabratus [2]
  IC50: 3.9 µg/mL
  IC90: 250 µg/mL

## C[C@@H]1O[C@@H](O[C@H]2C(=O)[C@@H](O)[C@H](C)O[C@@H]2c2c(O)cc(O)c3c(=O)cc(-c4ccc(O)c(O)c4)oc23)[C@H](O)[C@H](O)[C@H]1O
Pichia kudriavzevii [1]
  IC50: 100 µg/mL
Nakaseomyces glabratus [2]
  IC50: 60 µg/mL
